As usually defined, the IC50 is the concentration that inhibits the measured activity by half.

Assay type in all cases: functional, cell-based
In one assay the test system is MGC-803. Nature of the assay: Cytotoxicity against human MGC803 cells after 72 hrs by MTS assay. To be noted: for IC50: MGC-803, 72 h. An outline of the steps:
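Gastric MGC-803 line maintained in RPMI-1640 plus 10% FBS, 37 °C, 5% CO2. Cells seeded at 1 × 10^4/well, incubated 24 h, then given medium with varying sample concentrations for 72 h. After 2 h with MTS, absorbance taken at 490 nm (reference 690 nm).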
Background: Formazan colour is commonly taken as a measure of viable cells.

Another assay relates to HL-60. Description: (§1) Cytotoxicity against human HL60 cells after 72 hrs by MTS assay. An outline of the steps:
(§2)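 HL-60 (human leukemia) grown in RPMI-1640 with 20% FBS at 37 °C, 5% CO2. Seeded at 1 × 10^4 cells/well and left 24 h, then exposed to a range of sample concentrations for 72 h. MTS added for 2 h; absorbance read at 490 nm against a 690 nm reference.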

A further assay deals with HepG2. Description: Cytotoxicity against human HepG2 cells after 72 hrs by MTS assay. To be noted: for IC50: HepG2, 72 h. An outline of the steps:
(§3)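 HeLa (cervical) and HepG2 (hepatoma) cells kept in high-glucose DMEM with 10% FBS, 5% CO2, 37 °C. Plated at 1 × 10^4 cells/well for 24 h, then treated with graded sample concentrations for 72 h. Viability by MTS reduction over 2 h, measured at 490 nm with 690 nm reference.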

For another assay, the system named is HeLa. Description: Cytotoxicity against human HeLa cells after 72 hrs by MTS assay. An outline of the steps: as §3
Assay [1] in a line: as §1. Particulars: HL-60, 72 h. An outline of the steps:
as §2

The test system of another assay is RPMI-8226. Description: Cytotoxicity against human RPMI8226 cells after 72 hrs by MTS assay. To be noted: RPMI-8226, 72 h.

Active and inactive are the calls of the source. The calls are words filed in the database; no cut-off is given here. Peptide text beside a SMILES is read from it. Some results are limits rather than exact numbers.

As to `CC[C@H](C)[C@@H]1NC(=O)[C@@H]2CCCN2C(=O)[C@H](CC(C)C)NC(=O)[C@@H]2CCCN2C(=O)[C@H](CC(C)C)NC(=O)[C@H](Cc2ccc(O)cc2)NC(=O)[C@H](Cc2ccccc2)NC1=O` (cyclo(FYLPLPI)), the inhibition result with MGC-803, in the assay with HL-60, in the assay with HepG2 and in the assay on HeLa was “inactive” in each case.

Take `CC[C@H](C)[C@@H]1NC(=O)[C@H](Cc2ccccc2)NC(=O)[C@@H]2CCCN2C(=O)[C@H](Cc2ccccc2)NC(=O)[C@@H]2CCCN2C(=O)[C@@H]2CCCN2C(=O)[C@H](Cc2ccccc2)NC1=O` (cyclo(FIFPPFP)): the inhibition result in the assay on MGC-803, in the assay on HL-60, in the assay with HepG2 and with HeLa was “inactive” throughout.

Take `COc1cccc2c1C(=O)c1c(O)c3c(c(O)c1C2=O)C[C@@](O)(C(=O)CO)C[C@@H]3O[C@H]1C[C@H](N)[C@H](O)[C@H](C)O1` [DOXORUBICIN]: the IC50 in the assay with MGC-803 was found to be 100 nM; in assay [1], 200 nM; in the assay on HepG2, 400 nM; in the assay on HeLa it was 500 nM.

With `CC[C@H](C)[C@@H]1NC(=O)[C@H](C(C)C)NC(=O)[C@@H]2CCCN2C(=O)[C@H](Cc2c[nH]c3ccccc23)NC(=O)[C@H](CC(C)C)NC(=O)[C@@H]2CCCN2C(=O)[C@H]([C@@H](C)CC)NC(=O)[C@@H]2CCCN2C1=O` (cyclo(IPIPLWPV)), the IC50 was 4900 nM in the assay with RPMI-8226; 9700 nM with MGC-803; more than 20000 nM in assay [1]; more than 20000 nM in the assay on HepG2; 17300 nM in the assay with HeLa.

For the compound `CC[C@H](C)[C@@H]1NC(=O)[C@H](C(C)C)NC(=O)[C@H](CC(N)=O)NC(=O)[C@@H]2CCCN2C(=O)[C@H](CC(C)C)NC(=O)[C@H](CC(C)C)NC(=O)[C@@H]2CCCN2C1=O` (cyclo(IPLLPNV)), the inhibition result with MGC-803, in the assay on HL-60, in the assay on HepG2 and in the assay with HeLa was “inactive” throughout.

Take `CC[C@H](C)[C@@H]1NC(=O)[C@@H]2CCCN2C(=O)[C@H](Cc2ccccc2)NC(=O)[C@H](Cc2ccc(O)cc2)NC(=O)[C@H]([C@@H](C)CC)NC(=O)[C@@H]2CCCN2C(=O)[C@H](Cc2ccccc2)NC1=O` (cyclo(FPIFPIY)): the inhibition entry in the assay on MGC-803, in the assay on HL-60, with HepG2 and in the assay on HeLa was “inactive” each time.

Values taken from ChEMBL document CHEMBL3352734, “Reniochalistatins A-E, cyclic peptides from the marine sponge Reniochalina stalagmitis” (J Nat Prod, 2014).
